Reference: ChEMBL document CHEMBL4041527, “Disulfide Bond-Containing Ajoene Analogues As Novel Quorum Sensing Inhibitors of Pseudomonas aeruginosa” (J Med Chem, 2017)
The source made the active and inactive calls. No cut-off for these calls is given here.

Key:
[1] = test system: Pseudomonas aeruginosa PAO1; experiment: Inhibition of quorum sensing LasI synthase in Pseudomonas aeruginosa PAO1 harboring reporter plasmid lasB-gfp assessed as reduction in lasB expression at 10 uM measured every 15 mins for 12 hrs by GFP-fluorescence assay
Pseudomonas aeruginosa [2] = experiment: Growth inhibition of Pseudomonas aeruginosa PAO1 harboring reporter plasmid lasB-gfp
[3] = (§1) Inhibition of quorum sensing LasI synthase in Pseudomonas aeruginosa PAO1 harboring reporter plasmid lasB-gfp assessed as reduction in lasB expression measured every 15 mins for 12 hrs by GFP-fluorescence assay
[4] = test system: Pseudomonas aeruginosa PAO1; experiment: as §1
[5] = biological target: T1, HTH-type quorum-sensing regulator RhlR (Pseudomonas aeruginosa (strain ATCC 15692 / PAO1 / 1C / PRS 101 / LMG12228), UniProt P54292); experiment: Inhibition of quorum sensing regulator protein RhlR in Pseudomonas aeruginosa PAO1 harboring reporter plasmid rhlA-gfp assessed as reduction in rhlA expression measured every 15 mins for 12 hrs by GFP-fluorescence assay
T1 sequence (P54292 whole entry): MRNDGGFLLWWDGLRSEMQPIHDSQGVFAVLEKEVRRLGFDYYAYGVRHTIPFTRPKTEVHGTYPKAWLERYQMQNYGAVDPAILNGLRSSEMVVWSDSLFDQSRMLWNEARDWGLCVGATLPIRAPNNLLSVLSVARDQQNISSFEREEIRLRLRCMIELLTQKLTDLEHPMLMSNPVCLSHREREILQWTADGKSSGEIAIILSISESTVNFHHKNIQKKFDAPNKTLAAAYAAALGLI

[6] = test system: Pseudomonas aeruginosa PAO1; experiment: Inhibition of quorum sensing LasI synthase in wild-type Pseudomonas aeruginosa PAO1 assessed as reduction in elastase production at 10 uM incubated for 24 hrs measured every 10 mins for 3 hrs by BODIPY fluorophore-labelled DQ elastin conjugate based fluorescence assay
In short: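 PAO1 wild type, with ∆lasI∆rhlI as negative control, diluted to OD600 0.01 in 5 mL ABTGC with 10 µM compound. Grown 24 h at 37 °C, 200 rpm. Cleared supernatant assayed with BODIPY FL-labelled DQ elastin; fluorescence (ex 490/em 520 nm) read every 10 min for 3 h. Student's t test, mean ± SD.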

[7] = biological target: T2, HTH-type quorum-sensing regulator RhlR (Pseudomonas aeruginosa (strain ATCC 15692 / PAO1 / 1C / PRS 101 / LMG12228)) (UniProt P54292); experiment: Inhibition of quorum sensing regulator protein RhlR in wild-type Pseudomonas aeruginosa PAO1 assessed as reduction in pyocyanin level at 10 uM after 48 hrs
T2 sequence (whole entry): T1 sequence (P54292 whole entry)
In short: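 PAO1 wild type, with ∆lasI∆rhlI as negative control, standardized to OD600 0.1 and diluted 100-fold into 25 mL King's medium with 10 µM compound. Grown 48 h at 37 °C, 200 rpm; final OD600 read. Pyocyanin extracted from supernatant with chloroform then 0.2 M HCl; absorbance read on the aqueous layer. Student's t test.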

[8] = biological target: T2, HTH-type quorum-sensing regulator RhlR (Pseudomonas aeruginosa (strain ATCC 15692 / PAO1 / 1C / PRS 101 / LMG12228)); experiment: Inhibition of quorum sensing regulator protein RhlR in wild-type Pseudomonas aeruginosa PAO1 assessed as reduction in rhamnolipid level at 10 uM after 24 hrs relative to control
In short: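 PAO1 subculture diluted 100-fold into ABTGC (OD600 0.1) with 10 µM compound, ∆lasI∆rhlI as negative control. Grown 24 h at 37 °C, 200 rpm; final OD600 read. Supernatant extracted twice with diethyl ether and rhamnolipid quantified by a modified orcinol method. Student's t test, mean ± SD.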

[9] = test system: Pseudomonas aeruginosa PAO1; experiment: Inhibition of quorum sensing LasI synthase in Pseudomonas aeruginosa PAO1 harboring reporter plasmid lasB-gfp at 10 uM in presence of bovine serum albumin measured after 18 hrs by GFP-fluorescence assay
In short: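 BSA dissolved in ABTGC at 100 mg/mL, then 2-fold serially diluted across rows; compound final 10 µM. PAO1-lasB-gfp, grown overnight in LB, added at OD600 0.02 in ABTGC. GFP/OD read after 18 h at 37 °C.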

RAW264.7 [10] = experiment: Cytotoxicity against mouse RAW264.7 cells at 100 uM measured after 16 hrs by Alamar blue assay; type: cell-based; details: raw264.7, 16 h
In short: (§2)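 RAW264.7 macrophages in DMEM with 10% FBS, 1 × 10^5 per well, grown 16 h. Cells were washed with PBS and exposed to compound at 0, 0.01, 0.1, 1, 10 or 100 µM for 16 h at 37 °C, 5% CO2. Alamar Blue added, 3 h incubation, OD595 read. Triplicates, mean±s.d., compared with DMSO.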

RAW264.7 [11] = experiment: Cytotoxicity against mouse RAW264.7 cells at 0.01 to 10 uM measured after 16 hrs by Alamar blue assay; type: cell-based; details: raw264.7, 16 h; in short: as §2
Pseudomonas aeruginosa [12] = experiment: Antibacterial activity against Pseudomonas aeruginosa in bacterial coated silicone implanted BALB/c mouse assessed as reduction in biofilm formation at 10 uM measured at 24 hrs post infection; type: functional
In short: (§3)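 Female BALB/c mice, 8 weeks old. A 4 mm silicone tube was incubated 18 h at 37 °C in 0.9% NaCl with P. aeruginosa (OD600 0.1), then inserted into the peritoneal cavity under ketamine/xylazine. At 2 h post-infection, 200 µL of 10 µM compound (EtOH stock diluted in 20% hydroxypropyl-β-cyclodextrin/saline) was injected at the implant site; vehicle for controls. At 24 h, CFU/mL counted from sonicated implants and homogenized spleens on LB; Mann-Whitney U test.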

Pseudomonas aeruginosa [13] = experiment: Antibacterial activity against Pseudomonas aeruginosa infected in BALB/c mouse assessed as reduction in bacterial dissemination in spleen at 10 uM measured at 24 hrs post infection; type: functional; in short: as §3
Pseudomonas aeruginosa [14] = experiment: Effect on GFP fluorescence output signal in Pseudomonas aeruginosa PAO1 at 10 uM measured every 15 mins for 12 hrs; type: ADME
In short: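 PAO1-gfp control strain, handled as the lasB-gfp reporter assay. Overnight LB culture diluted in ABTGC to OD600 0.02 and mixed with compound, final 10 µM, DMSO 0.1% final. Incubated at 37 °C; OD600 and GFP fluorescence (ex 485/em 535 nm) read every 15 min for at least 12 h, in triplicate.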

[15] = Inhibition of quorum sensing regulator protein pqsR in Pseudomonas aeruginosa PAO1 harboring reporter plasmid pqsA-gfp assessed as reduction in pqsA expression measured every 15 mins for 12 hrs by GFP-fluorescence assay

Compound | growth inhibition (GI) (Pseudomonas aeruginosa [2]) | IC50 [3] [µM] | further results
C=CCSSc1nnnn1-c1ccccc1 | Non-Toxic |  | inhibition [1]: inactive
C=CCSSc1nc2ccc(OCC)cc2s1 | Non-Toxic | 3.58 | 
FC(F)(F)c1ccc2nc(SSc3ccc(Cl)cc3)sc2c1 | Non-Toxic | 0.58 | 
CCCSc1nc2ccccc2s1 | Non-Toxic |  | inhibition [4]: inactive
C=CCSc1nc2ccccc2s1 | Non-Toxic |  | inhibition [4]: inactive
C=CCSS/C=C/C[S+]([O-])CC=C (configuration not stated) [AJOENE] | Non-Toxic | 15 | IC50 [5]: 50 µM
c1ccc(SSc2nc3ccccc3s2)cc1 | Non-Toxic | 1.34 | 
Clc1ccc(SSc2nc3ccc(Cl)cc3s2)cc1 | Non-Toxic | 3.25 | 
Clc1ccc(SSc2nc3ccccc3s2)cc1 | Non-Toxic | 0.56 | inhibition [6]: Active; inhibition [7]: Active; inhibition [8]: 50%; inhibition [9]: Active; Activity (RAW264.7 [10]): Toxic; Activity (RAW264.7 [11]): Non-Toxic; Activity (Pseudomonas aeruginosa [12]): Active; Activity (Pseudomonas aeruginosa [13]): Active; Activity (Pseudomonas aeruginosa [14]): Non-Toxic
FC(F)(F)c1ccc2nc(SSc3nc4ccc(C(F)(F)F)cc4s3)sc2c1 | Non-Toxic | 12.1 | 
C=CCSSc1nc2ccccc2s1 | Non-Toxic | 0.98 | inhibition [4]: Dose-dependent effect; IC50 [5]: 2.03 µM; IC50 [15]: 0.33 µM; inhibition [6]: Active; inhibition [7]: Active; inhibition [8]: 50%; inhibition [9]: Active; Activity (RAW264.7 [10]): Toxic; Activity (RAW264.7 [11]): Non-Toxic; Activity (Pseudomonas aeruginosa [12]): Active; Activity (Pseudomonas aeruginosa [13]): Active; Activity (Pseudomonas aeruginosa [14]): Non-Toxic
CCCSSc1nc2ccccc2s1 | Non-Toxic | 2.2 | 
C=CCCSc1nc2ccccc2s1 | Non-Toxic |  | inhibition [4]: inactive
C=CCSSc1ccccc1C(=O)OC | Non-Toxic |  | inhibition [1]: inactive
CCOC(=S)SCC#N |  | 2.14 | inhibition [4]: Dose-dependent effect
Cc1ccc2nc(SSc3ccc(Cl)cc3)sc2c1 | Non-Toxic | 0.68 | 

Compound | growth inhibition (GI) (Pseudomonas aeruginosa [2]) | IC50 [3] [µM] | further results
CCOc1ccc2nc(SSc3ccc(Cl)cc3)sc2c1 | Non-Toxic | 0.72 | 
C=CCSSCc1ccccc1 | Non-Toxic | 20.9 | 
Cc1ccc2nc(SSc3nc4ccc(C)cc4s3)sc2c1 | Non-Toxic | 16.9 | 
c1ccc2sc(SSc3nc4ccccc4s3)nc2c1 [BENZOTHIAZYL DISULFIDE] | Non-Toxic | 14.5 | 
C=CCSSc1nc2ccc(C(F)(F)F)cc2s1 | Non-Toxic | 1.35 | 
CCOc1ccc2nc(SSc3nc4ccc(OCC)cc4s3)sc2c1 | Non-Toxic | 45.4 | 
C[S+]([O-])CCCN=C=S (configuration not stated) | Non-Toxic | 31 | 
O=C(NS(=O)(=O)c1ccccc1)c1ccccc1 |  | 36.2 | inhibition [4]: Dose-dependent effect
C=CCSSc1nc2ccc(C)cc2s1 | Non-Toxic | 1.12 | 
c1ccc2sc(SSC3CCCCC3)nc2c1 | Non-Toxic | 6 | 
Clc1ccc(Sc2nc3ccccc3s2)cc1 | Non-Toxic |  | inhibition [4]: inactive
C=CCSSc1nc2ccc(Cl)cc2o1 | Non-Toxic | 4.08 | 
C=CCSSc1nc2ccc(Cl)cc2s1 | Non-Toxic | 0.78 | 
C=CCSSc1nc2cc(OC)ccc2o1 | Non-Toxic | 3.45 | 
C=CCSSc1nnc(N)s1 | Non-Toxic | 2.28 | inhibition [4]: Dose-dependent effect
COc1ccc(SSc2nc3ccccc3s2)cc1 | Non-Toxic | 1.66 | 
